We go through two compounds from paper PMC10864842 (Saudi Pharmaceutical Journal : SPJ, 2024).

Molecules are shown by their SMILES. Values joined by “and” are separate entries in the source; they are usually repeats but may differ in a detail not shown here. Identical values can stand only once. Like-named read-outs stand apart in the source and are kept apart here.

Series [1] has as its target T1, KSP ATPase (Homo sapiens, UniProt P52732).
T1 sequence (P52732 1-1056): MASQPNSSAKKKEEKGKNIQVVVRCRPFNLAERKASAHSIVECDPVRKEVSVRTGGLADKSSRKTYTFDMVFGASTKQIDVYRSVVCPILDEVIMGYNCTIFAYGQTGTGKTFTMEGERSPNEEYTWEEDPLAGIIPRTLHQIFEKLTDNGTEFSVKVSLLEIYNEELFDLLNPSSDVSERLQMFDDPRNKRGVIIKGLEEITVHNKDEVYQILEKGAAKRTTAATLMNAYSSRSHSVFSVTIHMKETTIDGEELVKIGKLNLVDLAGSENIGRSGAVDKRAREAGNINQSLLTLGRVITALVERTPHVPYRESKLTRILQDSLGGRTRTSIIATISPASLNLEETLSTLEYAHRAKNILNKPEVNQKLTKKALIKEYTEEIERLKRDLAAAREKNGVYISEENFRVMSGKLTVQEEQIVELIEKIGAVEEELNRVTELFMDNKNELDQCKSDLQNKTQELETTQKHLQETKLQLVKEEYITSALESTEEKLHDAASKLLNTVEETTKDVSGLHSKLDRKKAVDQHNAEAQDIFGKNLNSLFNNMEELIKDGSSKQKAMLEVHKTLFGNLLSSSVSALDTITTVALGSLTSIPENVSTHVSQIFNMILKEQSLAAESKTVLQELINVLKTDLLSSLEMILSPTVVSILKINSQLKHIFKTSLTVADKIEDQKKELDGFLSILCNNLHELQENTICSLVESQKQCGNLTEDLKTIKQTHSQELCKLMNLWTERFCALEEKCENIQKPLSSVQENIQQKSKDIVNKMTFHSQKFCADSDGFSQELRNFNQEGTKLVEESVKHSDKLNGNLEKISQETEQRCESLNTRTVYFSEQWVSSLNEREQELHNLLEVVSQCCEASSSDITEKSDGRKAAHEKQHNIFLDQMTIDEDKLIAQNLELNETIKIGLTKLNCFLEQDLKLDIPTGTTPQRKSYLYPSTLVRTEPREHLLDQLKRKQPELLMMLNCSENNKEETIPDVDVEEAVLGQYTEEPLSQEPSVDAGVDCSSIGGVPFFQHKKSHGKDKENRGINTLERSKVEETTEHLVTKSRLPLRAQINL
Put plainly: Microtubule-activated KSP ATPase kinetic assay. It counts as biochemical.

Series [2] deals with MDA-MB-231 breast cancer cells. Put plainly: MTT assay on MDA-MB-231 cells. Format: cell-based. Particulars: Homo sapiens. The procedure, abridged:
(§1)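 Cells kept in DMEM with 10% (v/v) FBS and 1% (v/v) streptomycin/penicillin at 37 °C and 5% CO2. About 10^4 cells/ml were seeded and grown for 24 h. Test compounds in DMSO were added at 6.25, 12.5, 25, 50 and 100 µg/ml for 24 and 48 h. Medium was replaced with 5 mg/mL MTT for 3–4 h. Formazan was dissolved in acidified isopropanol and read at 630 nm. Viability is expressed as % of untreated cells.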
(Tetrazolium dyes change colour on reduction, which living cells bring about.)

Series [3] can be described thus: MTT assay on oral epithelial normal cells. It counts as cell-based. Put shortly:
as §1

The subject of series [4] is MDA-MB-231 cells. Put plainly: Annexin V-FITC/PI flow cytometry. It counts as cell-based. The following applies: MDA-MB-231, Annexin V-FITC & PI, post-treatment. Put shortly: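 MDA-MB-231 cells were kept in DMEM with 10% FBS and 1% streptomycin/penicillin at 37 °C under 5% CO2. Cells were treated with the test compound for 48 h, with doxorubicin as the standard and untreated cells for comparison. Cells were then harvested, rinsed, suspended in PBS, stained with Annexin V-FITC/PI and held 20 min in the dark before flow cytometry. Early apoptosis was Annexin V+/PI−; late apoptosis was Annexin V+/PI+.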
For orientation: A flow cytometer gives signals particle by particle.

Series [5] deals with MDA-MB-231 cells. Put plainly: Morphological study by inverted microscope. It counts as cell-based. The following applies: 48 h. The procedure, abridged:
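MDA-MB-231 cells were grown in DMEM with 10% FBS and 1% streptomycin/penicillin at 37 °C, 5% CO2. They were treated with varying concentrations of test compound for 48 h and examined by inverted light microscopy. Phenotypic changes were scored as cell shrinkage, apoptotic body formation and membrane blebbing.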

In series [6] the target is PI3Kδ (Homo sapiens, UniProt O00329). Put plainly: PI3Kδ inhibition assay. Format: biochemical.
Series [7] relates to MDA-MB-231 cells. Put plainly: qRT-PCR relative gene expression of P53, BAX and BCL-2. Format: cell-based. Particulars: MDA-MB-231, 48 h. The procedure, abridged:
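RNA was extracted from cells after 48 h of treatment with test compound, and its purity was checked by nanodrop. P53, BAX and BCL-2 expression was normalised to β-actin as the housekeeping gene. Treated and untreated cells were compared by ANOVA.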

The target of series [8] is T1, KSP ATPase. Put plainly: Microtubule-activated KSP ATPase end-point assay. It counts as biochemical. Particulars: read-out: KSP ATPase inhibition [%].
Series [9] relates to MDA-MB-231 cells. Briefly: DNA fragmentation by gel electrophoresis. Format: cell-based. Particulars: post-treatment. The procedure, abridged:
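MDA-MB-231 cells kept in DMEM with 10% FBS and 1% streptomycin/penicillin at 37 °C, 5% CO2. Genomic DNA was extracted with a commercial kit from cells before and after test compound treatment, and its quality was checked by nanodrop. DNA plus 1X loading dye was run on agarose gel, viewed under a UV transilluminator and imaged on a gel documentation system. Doxorubicin served as reference.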

Setting [10] is: MDA-MB-231, 24 h, read-out: IC50 after 24 h (µM).
[11] abbreviates: MDA-MB-231, 24 h, read-out: IC50 after 24 h in µg/mL.
Where [12] appears, read: MDA-MB-231, 48 h, read-out: IC50 after 48 h (µM).
[13] abbreviates: MDA-MB-231, 48 h, read-out: IC50 after 48 h in µg/mL.

Chain of PI3Kδ (O00329 whole entry): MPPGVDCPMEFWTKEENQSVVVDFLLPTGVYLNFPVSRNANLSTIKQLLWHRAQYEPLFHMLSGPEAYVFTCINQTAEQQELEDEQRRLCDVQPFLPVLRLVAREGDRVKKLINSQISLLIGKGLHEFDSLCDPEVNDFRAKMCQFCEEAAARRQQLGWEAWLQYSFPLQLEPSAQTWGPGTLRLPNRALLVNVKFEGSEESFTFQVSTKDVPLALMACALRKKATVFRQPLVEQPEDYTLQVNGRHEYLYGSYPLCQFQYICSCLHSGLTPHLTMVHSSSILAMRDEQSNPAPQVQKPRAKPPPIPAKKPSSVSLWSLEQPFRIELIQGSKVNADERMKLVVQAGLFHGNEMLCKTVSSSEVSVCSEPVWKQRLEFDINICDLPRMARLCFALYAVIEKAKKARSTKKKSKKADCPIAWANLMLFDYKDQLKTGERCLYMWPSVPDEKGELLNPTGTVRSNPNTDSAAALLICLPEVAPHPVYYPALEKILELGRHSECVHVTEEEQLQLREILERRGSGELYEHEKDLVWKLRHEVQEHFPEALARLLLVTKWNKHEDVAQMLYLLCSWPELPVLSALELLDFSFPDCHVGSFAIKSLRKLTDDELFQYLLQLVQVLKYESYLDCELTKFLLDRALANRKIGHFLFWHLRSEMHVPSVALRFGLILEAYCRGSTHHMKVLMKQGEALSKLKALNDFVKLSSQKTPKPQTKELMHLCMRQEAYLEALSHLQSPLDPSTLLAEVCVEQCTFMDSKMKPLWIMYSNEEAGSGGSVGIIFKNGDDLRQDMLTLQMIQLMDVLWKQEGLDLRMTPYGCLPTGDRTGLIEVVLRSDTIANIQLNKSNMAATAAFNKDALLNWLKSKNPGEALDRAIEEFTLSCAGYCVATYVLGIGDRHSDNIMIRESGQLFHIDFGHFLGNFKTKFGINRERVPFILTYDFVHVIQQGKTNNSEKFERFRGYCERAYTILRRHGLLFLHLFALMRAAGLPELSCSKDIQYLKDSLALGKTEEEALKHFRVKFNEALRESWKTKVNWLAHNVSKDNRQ
Chain of PI3Kδ (P27986 whole entry partner): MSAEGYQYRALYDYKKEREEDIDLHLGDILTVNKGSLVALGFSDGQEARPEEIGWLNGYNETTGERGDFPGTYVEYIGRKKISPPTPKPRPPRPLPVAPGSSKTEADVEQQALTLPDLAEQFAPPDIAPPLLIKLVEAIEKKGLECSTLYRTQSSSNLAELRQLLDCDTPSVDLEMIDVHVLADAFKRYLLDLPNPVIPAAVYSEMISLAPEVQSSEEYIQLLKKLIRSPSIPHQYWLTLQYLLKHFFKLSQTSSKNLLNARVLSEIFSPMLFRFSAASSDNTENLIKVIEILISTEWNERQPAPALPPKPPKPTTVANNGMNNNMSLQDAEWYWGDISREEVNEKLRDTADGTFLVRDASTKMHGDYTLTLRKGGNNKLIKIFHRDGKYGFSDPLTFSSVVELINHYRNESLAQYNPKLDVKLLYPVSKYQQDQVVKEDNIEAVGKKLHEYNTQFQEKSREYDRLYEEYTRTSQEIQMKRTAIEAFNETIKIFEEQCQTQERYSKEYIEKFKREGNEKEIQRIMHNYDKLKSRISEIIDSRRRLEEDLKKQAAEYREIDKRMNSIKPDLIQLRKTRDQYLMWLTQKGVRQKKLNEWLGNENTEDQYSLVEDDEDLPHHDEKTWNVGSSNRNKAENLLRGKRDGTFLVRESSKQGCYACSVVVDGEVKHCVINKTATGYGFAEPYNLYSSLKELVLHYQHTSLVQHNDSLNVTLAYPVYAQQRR

Broadly, the inhibition is the share of the control response that was lost under treatment. As to `CC(C)=CCSc1nc2ccc(Cl)cc2c(=O)n1-c1ccc(F)cc1` [Compound 3b, 6-Chloro-3-(4-fluorophenyl)-2-((3-methylbut-2-en-1-yl)thio)quinazolin-4(3H)-one], the IC50 in series [1] was 0.0858 µM; in series [2] (setting [10]) it was 47.5 µM; in [2] (setting [11]), 17.8 ± 0.12 µg/mL; in [2] (setting [12]) it was 16.3 µM; in series [2] (setting [13]), 6.1 ± 0.1 µg/mL; in [6] it was 0.0323 ± 0.00218 µM. The IC50 at 48 h in series [3] is 98 µg/mL and 261 µM. For the same compound, in series [4], the “Number of cells in the early and late apoptosis versus untreated cells” value is on record as “significant increase”. Besides, the “Morphological changes of treated cells” value in [5] is “cell shrinkage, apoptotic bodies formation, and membrane blebbing”. Moreover, the “Relative gene expression of BAX” value in series [7] is given as “significant overexpression”. The “Relative gene expression of BCL-2” value in [7] was “downregulation”. In addition, the “Relative gene expression of P53” value in [7] is given as “significant overexpression”. In addition, the inhibition at 2 µM in series [8] stood at 89.6 ± 3.42%. The DNA fragmentation entry in series [9] is recorded as “internucleosomal fragmentation was noticed”.
`O=c1c2cc(Cl)ccc2nc(SCc2ccc(F)cc2)n1-c1ccc(F)cc1` [Compound 3e, 6-Chloro-2-((4-fluorobenzyl)thio)-3-(4-fluorophenyl)quinazolin-4(3H)-one]: the IC50 in series [1] is 0.0684 µM; in [2] (setting [10]), 21.5 µM; in series [2] (setting [11]), 8.94 ± 0.08 µg/mL; in [2] (setting [12]) it was 9.97 µM; in series [2] (setting [13]), 4.14 ± 0.11 µg/mL; in series [6] it was 0.0454 ± 0.00205 µM. In [3], the IC50 at 48 h is 92.1 µg/mL and 222 µM. Also, the “Number of cells in the early and late apoptosis versus untreated cells” value in series [4] was “significant increase”. For the same compound, the “Morphological changes of treated cells” value in [5] was “cell shrinkage, apoptotic bodies formation, and membrane blebbing”. In [7], the “Relative gene expression of BAX” value is recorded as “significant overexpression”. In series [7], the “Relative gene expression of BCL-2” value is given as “downregulation”. Besides, in series [7], the “Relative gene expression of P53” value was “significant overexpression”. Besides, the inhibition at 2 µM in series [8] came out at 93.3 ± 2.1%. In addition, the DNA fragmentation result in series [9] is “internucleosomal fragmentation was noticed”.
